ChEMBL document CHEMBL3112475, “Synthesis of novel ring-A fused hybrids of oleanolic acid with capabilities to arrest cell cycle and induce apoptosis in breast cancer cells” (Eur J Med Chem, 2014)
Activity calls are given as the source filed them. The rule behind the calls is not given here.

Legend:
MCF7 [1] = assay: Cytotoxicity against human MCF7 cells after 48 hrs by MTT assay; assay type: functional, cell-based; settings: MCF7, 48 h
Outline: (§1)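 1 × 10⁴ cells, counted by trypan blue exclusion, were incubated in 96-well plates with a concentration series for 48 h at 37 °C in DMEM with 10% FBS. MTT reagent (5 mg/ml) was added and absorbance read at 570 nm. IC50 was taken from a plot of % viability versus control against concentration. Compounds were first screened at 100 µM, and only those giving ≥50% cytotoxicity went to dose-response.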

PC-3 = assay: Cytotoxicity against human PC3 cells after 48 hrs by MTT assay; assay type: functional, cell-based; settings: PC-3, 48 h; outline: as §1
MDA-MB-231 = assay: Cytotoxicity against human MDA-MB-231 cells after 48 hrs by MTT assay; assay type: functional, cell-based; settings: MDA-MB-231, 48 h; outline: as §1
[2] = Cytotoxicity against human ME180 cells after 48 hrs by MTT assay; assay type: functional, cell-based; settings: ME-180, 48 h; outline: as §1
HeLa = assay: Cytotoxicity against human HeLa cells after 48 hrs by MTT assay; assay type: functional, cell-based; outline: as §1
MDA-MB-453 = assay: Cytotoxicity against human MDA-MB-453 cells after 48 hrs by MTT assay; assay type: functional, cell-based; settings: MDA-MB-453, 48 h; outline: as §1
HT-29 = assay: Cytotoxicity against human HT-29 cells after 48 hrs by MTT assay; assay type: functional, cell-based; settings: HT-29, 48 h; outline: as §1
MCF7 [3] = assay: Cell cycle arrest in human MCF7 cells assessed as accumulation at G2/M phase at 5 uM after 48 hrs by propidium iodide staining (reference value: 14.9%); assay type: functional
MCF7 [4] = assay: Induction of apoptosis in human MCF7 cells assessed as increase of early apoptotic cells at 5 uM after 48 hrs by acridine orange and ethidium bromide staining based fluorescence microscopic analysis; assay type: functional, cell-based
Outline: (§2)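 MCF-7 cells were plated at 1 × 10⁶ cells/ml and treated with compound for 48 h. After acridine orange/ethidium bromide dual staining, cells were viewed 30 min later by fluorescence microscopy through a blue filter. Green homogeneous nuclei were scored as intact, condensed or fragmented chromatin as apoptotic, and orange-red nuclei as late apoptotic/necrotic. At least 200 cells were counted in random fields, and each test was done three times.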

MCF7 [5] = assay: Induction of morphological change in human MCF7 cells assessed as membrane blebbing at 10 uM after 48 hrs by acridine orange and ethidium bromide staining based fluorescence microscopic analysis; assay type: functional, cell-based; outline: as §2
MCF7 [6] = assay: Cell cycle arrest in human MCF7 cells assessed as accumulation at G2/M phase at 10 uM after 48 hrs by propidium iodide staining (reference value: 14.9%); assay type: functional
MCF7 [7] = assay: Induction of morphological change in human MCF7 cells assessed as cell shrinkage at 10 uM after 48 hrs by acridine orange and ethidium bromide staining based fluorescence microscopic analysis; assay type: functional; outline: as §2
MCF7 [8] = assay: Cell cycle arrest in human MCF7 cells assessed as accumulation at G0/G1 phase at 5 uM after 48 hrs by propidium iodide staining (reference value: 69.2%); assay type: functional
MCF7 [9] = assay: Induction of morphological change in human MCF7 cells assessed as chromatin condensation with destructive fragmentation of nucleus at 10 uM after 48 hrs by acridine orange and ethidium bromide staining based fluorescence microscopic analysis; assay type: functional, cell-based; outline: as §2
MCF7 [10] = assay: Induction of apoptosis in human MCF7 cells assessed as increase of late apoptotic/necrotic cells at 10 uM after 48 hrs by acridine orange and ethidium bromide staining based fluorescence microscopic analysis; assay type: functional, cell-based; outline: as §2
MCF7 [11] = assay: Ratio of etoposide IC50 to compound IC50 for human MCF7 cells; assay type: functional
MCF7 [12] = assay: Cell cycle arrest in human MCF7 cells assessed as accumulation at S phase at 5 uM after 48 hrs by propidium iodide staining (reference value: 10.2%); assay type: functional
MCF7 [13] = assay: Cell cycle arrest in human MCF7 cells assessed as accumulation at G0/G1 phase at 10 uM after 48 hrs by propidium iodide staining (reference value: 69.2%); assay type: functional
MCF7 [14] = assay: Cell cycle arrest in human MCF7 cells assessed as accumulation at S phase at 10 uM after 48 hrs by propidium iodide staining (reference value: 10.2%); assay type: functional

SMILES | IC50 (MCF7 [1]) [µM] | IC50 (PC-3) [µM] | IC50 (MDA-MB-231) [µM] | IC50 [2] [µM] | IC50 (HeLa) [µM] | IC50 (MDA-MB-453) [µM] | IC50 (HT-29) [µM] | Activity (MCF7 [3]) [%] | Activity (MCF7 [4]) | Activity (MCF7 [5]) | Activity (MCF7 [6]) [%] | Activity (MCF7 [7]) | Activity (MCF7 [8]) [%] | Activity (MCF7 [9]) | Activity (MCF7 [10]) | Ratio IC50 (MCF7 [11]) | Activity (MCF7 [12]) [%] | Activity (MCF7 [13]) [%] | Activity (MCF7 [14]) [%]
COC(=O)[C@]12CCC(C)(C)C[C@H]1C1=CC[C@@H]3[C@@]4(C)Cc5c(noc5-c5ccccc5)C(C)(C)[C@@H]4CC[C@@]3(C)[C@]1(C)CC2 | 88.2 | > 100 | > 100 | > 100 | > 100 | > 100 | > 100 | – | – | – | – | – | – | – | – | – | – | – | –
COC(=O)[C@]12CCC(C)(C)C[C@H]1C1=CC[C@@H]3[C@@]4(C)C/C(=C\c5ccccc5)C(=O)C(C)(C)[C@@H]4CC[C@@]3(C)[C@]1(C)CC2 | 71.7 | > 100 | > 100 | > 100 | > 100 | > 100 | > 100 | – | – | – | – | – | – | – | – | – | – | – | –
COC(=O)[C@]12CCC(C)(C)C[C@H]1C1=CC[C@@H]3[C@@]4(C)Cc5c(-c6ccccc6)nc(N)nc5C(C)(C)[C@@H]4CC[C@@]3(C)[C@]1(C)CC2 | 10.6 | 75.3 | 16.3 | 16.7 | 45.1 | 12.6 | 30.7 | 17.8 | Active | Active | 14.2 | Active | 62.4 | Active | Active | 2 | 13 | 59.4 | 19.8
COC(=O)[C@]12CCC(C)(C)C[C@H]1C1=CC[C@@H]3[C@@]4(C)Cc5c(-c6ccccc6)nc(=S)[nH]c5C(C)(C)[C@@H]4CC[C@@]3(C)[C@]1(C)CC2 | 30.9 | > 100 | 75.5 | > 100 | 75.4 | 40.6 | 69 | – | – | – | – | – | – | – | – | – | – | – | –
COC(=O)[C@]12CCC(C)(C)C[C@H]1C1=CC[C@@H]3[C@@]4(C)Cc5c(-c6ccccc6)nc(=O)[nH]c5C(C)(C)[C@@H]4CC[C@@]3(C)[C@]1(C)CC2 | 78.9 | 87.4 | > 100 | > 100 | > 100 | 96.7 | > 100 | – | – | – | – | – | – | – | – | – | – | – | –
COc1cccc2c1C(=O)c1c(O)c3c(c(O)c1C2=O)C[C@@](O)(C(=O)CO)C[C@@H]3O[C@H]1C[C@H](N)[C@H](O)[C@H](C)O1 [DOXORUBICIN] | – | 0.19 | – | 0.39 | 0.36 | 1.99 | – | – | – | – | – | – | – | – | – | – | – | – | –
COC(=O)[C@]12CCC(C)(C)C[C@H]1C1=CC[C@@H]3[C@@]4(C)C[C@@H]5C(=NN[C@H]5c5ccccc5)C(C)(C)[C@@H]4CC[C@@]3(C)[C@]1(C)CC2 | 96.6 | > 100 | > 100 | > 100 | > 100 | > 100 | > 100 | – | – | – | – | – | – | – | – | – | – | – | –
COC(=O)[C@]12CCC(C)(C)C[C@H]1C1=CC[C@@H]3[C@@]4(C)CCC(=O)C(C)(C)[C@@H]4CC[C@@]3(C)[C@]1(C)CC2 | 78.7 | > 100 | > 100 | > 100 | > 100 | > 100 | > 100 | – | – | – | – | – | – | – | – | – | – | – | –
COC(=O)[C@]12CCC(C)(C)C[C@H]1C1=CC[C@@H]3[C@@]4(C)Cc5c(nn(-c6ccccc6)c5-c5ccccc5)C(C)(C)[C@@H]4CC[C@@]3(C)[C@]1(C)CC2 | > 100 | > 100 | > 100 | > 100 | > 100 | > 100 | > 100 | – | – | – | – | – | – | – | – | – | – | – | –
CC1(C)CC[C@]2(C(=O)O)CC[C@]3(C)C(=CC[C@@H]4[C@@]5(C)CC[C@H](O)C(C)(C)[C@@H]5CC[C@]43C)[C@@H]2C1 [OLEANOLIC_ACID] | > 100 | > 100 | > 100 | > 100 | > 100 | > 100 | > 100 | – | – | – | – | – | – | – | – | – | – | – | –
COc1cc([C@@H]2c3cc4c(cc3[C@@H](O[C@@H]3O[C@@H]5CO[C@@H](C)O[C@H]5[C@H](O)[C@H]3O)[C@H]3COC(=O)[C@H]23)OCO4)cc(OC)c1O [ETOPOSIDE] | 23.9 | 14.4 | 24.2 | 8.9 | 4.71 | – | 21.4 | – | – | – | – | – | – | – | – | – | – | – | –
